The results in this text go back to ChEMBL document CHEMBL4602728, “6-Amino[1,2,5]oxadiazolo[3,4-b]pyrazin-5-ol Derivatives as Efficacious Mitochondrial Uncouplers in STAM Mouse Model of Nonalcoholic Steatohepatitis” (J Med Chem, 2020).

The term half-life denotes the time in which the quantity being followed falls by half. The term EC50 denotes the concentration giving half of the maximal effect. As a reminder, the Cmax is the highest concentration seen after dosing. One may read the solubility as the dissolved amount per volume that the medium holds.

For data set [1], the system named is Mus musculus. Description: Anti-hepatosteatosis activity in C57BL/6 mouse model of streptozotocin-induced nonalcoholic steatohepatitis assessed as reduction in steatosis score at 25 mg/kg/day, po administered for 21 days formulated into HFD measured post-last dose by […] based histopathological analysis. Format: functional, organism-based. Summed up:
(§1)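 Liver tissue came from STAM male mice fed drug-containing high-fat diet at 25 mg kg−1 d−1 for 21 days from 6 weeks of age. Pieces of the left lateral lobe were Bouin-fixed and paraffin-embedded, then H&E-stained. A pathologist scored steatosis, inflammation and ballooning using the Kleiner NAFLD activity score criteria. n = 8 per group; Kruskal–Wallis test.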

A short description of data set [2]: Toxicity in C57BL/6 mouse assessed as increase in body temperature at 5 to 50 mg/kg, po measured upto 4 hrs by rectal probe thermometry. It counts as organism-based. The settings on record: in vivo. An outline of the steps:
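Male C57BL/6 mice received a single oral gavage of vehicle or compound at 5, 20 or 50 mg/kg. The vehicle was methylcellulose, Tween 80 and DMSO. Core body temperature was taken with a rectal probe thermometer at set time points. n = 3; two-way repeated measures ANOVA.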

Data set [3] is described as follows: Toxicity in C57BL/6 mouse model of streptozotocin-induced nonalcoholic steatohepatitis assessed as change in plasma AST level at 25 mg/kg/day, po formulated into HFD administered for 21 days measured post last dose. Format: organism-based. The following applies: in vivo, 504 h. An outline of the steps: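 Plasma was taken at day 21 from STAM mice fed drug in high-fat diet at 25 mg kg−1 d−1. AST activity was read with Infinity AST reagent at 37 °C, measuring absorbance at 340 nm every minute for 20 min. U/L was calculated from ΔA/min times a factor based on the NADH molar absorption coefficient, sample volume and path length. n = 8; one-way ANOVA.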

The nature of data set [4]: Half life in C57BL/6 mouse at 10 mg/kg, po administered via gavage by LC/MS-MS analysis. It counts as ADME, organism-based. The settings on record: in vivo. An outline of the steps:
(§2)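 Male C57BL/6 mice aged 9–12 weeks received a single 10 mg/kg oral gavage bolus. The vehicle was methylcellulose 90–91%, Tween 80 2–3% and DMSO 6–8% (v/v). Tail-tip blood was drawn into heparinized capillaries and spun at 2000g for 10 min. Plasma was extracted with acetonitrile:methanol (9:1) and quantified by LC–MS/MS against spiked plasma standards (1–100 ng). n = 3.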

The nature of data set [5]: Drug distribution in C57BL/6 mouse liver at 10 mg/kg, po administered via gavage measured after 1 hr by LC/MS-MS analysis. Format: ADME, organism-based. The settings on record: read-out: Drug uptake. Summed up:
(§3)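 Male C57BL/6 mice received a single 10 mg/kg oral gavage and were euthanized by cervical dislocation at 1 h. Tissues were rinsed in PBS, snap-frozen, pulverized in liquid nitrogen and homogenized, then spun at 10 000g for 10 min. Supernatants were extracted with acetonitrile:methanol (9:1) and quantified by LC–MS/MS against spiked standards. n = 3.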

A short description of data set [6]: Toxicity in C57BL/6 mouse model of streptozotocin-induced nonalcoholic steatohepatitis assessed as effect on plasma cholesterol level at 25 mg/kg/day, po formulated into HFD administered for 21 days measured post last dose by […] reagent based colorimetric method. The settings on record: in vivo, 504 h. It counts as organism-based. Summed up:
(§4)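 Cholesterol was measured in day-21 nonfasting plasma of STAM male mice on 25 mg kg−1 d−1 drug in high-fat diet. The colorimetric assay used Infinity cholesterol reagent at 37 °C for 5–20 min, reading absorbance at 500 nm minus 660 nm background. Values were interpolated from a cholesterol standard curve. n = 8; Kruskal–Wallis test.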

Data set [7] relates to Mus musculus. In words: Anti-hepatosteatosis activity in C57BL/6 mouse model of streptozotocin-induced nonalcoholic steatohepatitis assessed as reduction in ballooning score at 25 mg/kg/day, po administered for 21 days formulated into HFD measured post-last dose by […] based histopathological analysis. It counts as functional, organism-based. Summed up:
as §1

A short description of data set [8]: Toxicity in C57BL/6 mouse model of streptozotocin-induced nonalcoholic steatohepatitis assessed as effect on liver weight at 25 mg/kg/day, po formulated into HFD administered for 21 days measured during compound dosing. The settings on record: in vivo, 504 h. Format: organism-based. An outline of the steps: (§5)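 STAM male mice received the compound premixed in high-fat diet for 21 days from 6 weeks of age, at 25 mg kg−1 d−1. Body weight was recorded, and livers were weighed after sacrifice at 9 weeks of age. n = 8 per group; Kruskal–Wallis test.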

Data set [9] relates to Mus musculus. In words: Anti-hepatosteatosis activity in C57BL/6 mouse model of streptozotocin-induced nonalcoholic steatohepatitis assessed as reduction in liver triglyceride level at 25 mg/kg/day, po administered for 21 days formulated into HFD measured post-last dose by triglyceride E test based assay. It counts as functional, organism-based. Summed up: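 STAM male mice received 25 mg kg−1 d−1 in high-fat diet for 21 days and were killed at 9 weeks of age. The right liver lobe was snap-frozen. Total lipids were extracted by Folch's method, with homogenization in chloroform–methanol (2:1, v/v) and overnight incubation at room temperature. n = 8 per group; one-way ANOVA.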

The test system of data set [10] is Mus musculus. In words: Anti-hepatosteatosis activity in C57BL/6 mouse model of streptozotocin-induced nonalcoholic steatohepatitis assessed as reduction in ALT level at 25 mg/kg/day, po administered for 21 days formulated into HFD measured post-last dose. It counts as functional, organism-based. An outline of the steps:
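STAM male mice were dosed with compound premixed into high-fat diet (57 kcal % fat) from 6 weeks of age for 21 days, at 25 mg kg−1 d−1. They were sacrificed at 9 weeks of age by cardiac puncture under isoflurane. Nonfasting heparinized blood was spun at 1000g for 15 min at 4 °C, and plasma ALT was read on a dry-chemistry analyzer. n = 8 male mice per group; mean ± SEM.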

Data set [11] is described as follows: Toxicity in C57BL/6 mouse model of streptozotocin-induced nonalcoholic steatohepatitis assessed as effect on body weight at 25 mg/kg/day, po formulated into HFD administered for 21 days measured during compound dosing. Format: organism-based. The settings on record: in vivo, 504 h. An outline of the steps:
as §5

Data set [12] can be described thus: Toxicity in C57BL/6 mouse model of streptozotocin-induced nonalcoholic steatohepatitis assessed as effect on plasma glucose level at 25 mg/kg/day, po formulated into HFD administered for 21 days measured post last dose by […]. Format: organism-based. The settings on record: in vivo, 504 h. Summed up:
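Nonfasting whole-blood glucose was read with a glucose meter at sacrifice (day 21) in STAM male mice dosed at 25 mg kg−1 d−1 via high-fat diet. Readings above 900 mg/dL were recorded as 900 mg/dL. n = 8; one-way ANOVA.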

Data set [13] in a line: Toxicity in C57BL/6 mouse model of streptozotocin-induced nonalcoholic steatohepatitis assessed as effect on food consumption per cage at 25 mg/kg/day, po formulated into HFD administered for 21 days measured during compound dosing (reference value: 318 +/- 13 g). It counts as organism-based. The following applies: in vivo, 504 h.
A short description of data set [14]: Drug distribution in C57BL/6 mouse kidney at 10 mg/kg, po administered via gavage measured after 1 hr by LC/MS-MS analysis. It counts as ADME, organism-based. The settings on record: read-out: Drug uptake. Summed up: as §3
Data set [15] can be described thus: Induction of mitochondrial uncoupling in rat L6 cells assessed as increase in oxygen consumption rate incubated for 90 mins by Seahorse XF analyzer based assay. Format: mitochondria, Mitochondria.
Data set [16] can be described thus: Toxicity in C57BL/6 mouse model of streptozotocin-induced nonalcoholic steatohepatitis assessed as effect on plasma triglyceride level at 25 mg/kg/day, po formulated into HFD administered for 21 days measured post last dose by GPO reagent based colorimetric method. Format: organism-based. The following applies: in vivo, 504 h. Summed up: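 Plasma triglyceride was measured in day-21 nonfasting plasma from STAM male mice given 25 mg kg−1 d−1 in high-fat diet. Samples were incubated with GPO reagent at 37 °C for 5–20 min until absorbance at 500 nm stabilized. Values were interpolated from a glycerol standard curve. n = 8; Kruskal–Wallis test.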

The target in data set [17] is Voltage-gated inwardly rectifying potassium channel KCNH2 (Homo sapiens, UniProt Q12809). Description: Inhibition of human ERG by Qpatch method.
The nature of data set [18]: Cmax in C57BL/6 mouse at 10 mg/kg, po administered via gavage by LC/MS-MS analysis. It counts as ADME, organism-based. Further details: dose 10 mg/kg, route oral. The settings on record: in vivo. Summed up:
as §2

For data set [19], the system named is Mus musculus. Description: Anti-hepatosteatosis activity in C57BL/6 mouse model of streptozotocin-induced nonalcoholic steatohepatitis assessed as reduction in inflammation score at 25 mg/kg/day, po administered for 21 days formulated into HFD measured post-last dose by […] based histopathological analysis. Format: functional, organism-based. An outline of the steps: as §1

Data set [20] relates to Mus musculus. Description: Anti-hepatosteatosis activity in C57BL/6 mouse model of streptozotocin-induced nonalcoholic steatohepatitis assessed as fibrosis score at 25 mg/kg/day, po administered for 21 days formulated into HFD measured post-last dose by Picro-Sirius red staining based histopathological analysis (reference value: 0.91 +/- 0.09 %). Format: functional.
Data set [21] is described as follows: Solubility of compound in PBS at pH 7.4. Format: physicochemical. The following applies: buffer.
The nature of data set [22]: Toxicity in C57BL/6 mouse model of streptozotocin-induced nonalcoholic steatohepatitis assessed as increase in plasma cholesterol level at 25 mg/kg/day, po formulated into HFD administered for 21 days measured post last dose by […] reagent based colorimetric method. Format: organism-based. The following applies: in vivo, 504 h. An outline of the steps: as §4
The test system of data set [23] is Mus musculus. Description: Anti-hepatosteatosis activity in C57BL/6 mouse model of streptozotocin-induced nonalcoholic steatohepatitis assessed as reduction in liver triglyceride level at 10 mg/kg/day, po administered for 21 days formulated into HFD measured post-last dose by triglyceride E test based assay. It counts as functional, organism-based.
For data set [24], the system named is Mus musculus. In words: Anti-hepatosteatosis activity in C57BL/6 mouse model of streptozotocin-induced nonalcoholic steatohepatitis assessed as fibrosis score at 10 mg/kg/day, po administered for 21 days formulated into HFD measured post-last dose by Picro-Sirius red staining based histopathological analysis (reference value: 0.91 +/- 0.09 %). It counts as functional.

In data set [25] the test system is Mus musculus. Description: Anti-hepatosteatosis activity in C57BL/6 mouse model of streptozotocin-induced nonalcoholic steatohepatitis assessed as reduction in ALT level at 10 mg/kg/day, po administered for 21 days formulated into HFD measured post-last dose. Format: functional, organism-based.
Data set [26] is described as follows: Toxicity in C57BL/6 mouse model of streptozotocin-induced nonalcoholic steatohepatitis assessed as change in plasma AST level at 10 mg/kg/day, po formulated into HFD administered for 21 days measured post last dose. Format: organism-based. The settings on record: in vivo, 504 h.
The nature of data set [27]: Toxicity in C57BL/6 mouse model of streptozotocin-induced nonalcoholic steatohepatitis assessed as effect on liver weight at 10 mg/kg/day, po formulated into HFD administered for 21 days measured during compound dosing. It counts as organism-based. The following applies: in vivo, 504 h.
A short description of data set [28]: Toxicity in C57BL/6 mouse model of streptozotocin-induced nonalcoholic steatohepatitis assessed as decrease in food consumption per cage at 10 mg/kg/day, po formulated into HFD administered for 21 days measured during compound dosing relative to control. Format: organism-based. The settings on record: in vivo, 504 h. Further details: scale not given: the % may be the effect or the level left.

Data set [29] can be described thus: Toxicity in C57BL/6 mouse model of streptozotocin-induced nonalcoholic steatohepatitis assessed as effect on body weight at 10 mg/kg/day, po formulated into HFD administered for 21 days measured during compound dosing. Format: organism-based. The settings on record: in vivo, 504 h.

Active and inactive are the calls of the source. Some results are limits rather than exact numbers.

Sequence of Voltage-gated inwardly rectifying potassium channel KCNH2 (Q12809 whole entry): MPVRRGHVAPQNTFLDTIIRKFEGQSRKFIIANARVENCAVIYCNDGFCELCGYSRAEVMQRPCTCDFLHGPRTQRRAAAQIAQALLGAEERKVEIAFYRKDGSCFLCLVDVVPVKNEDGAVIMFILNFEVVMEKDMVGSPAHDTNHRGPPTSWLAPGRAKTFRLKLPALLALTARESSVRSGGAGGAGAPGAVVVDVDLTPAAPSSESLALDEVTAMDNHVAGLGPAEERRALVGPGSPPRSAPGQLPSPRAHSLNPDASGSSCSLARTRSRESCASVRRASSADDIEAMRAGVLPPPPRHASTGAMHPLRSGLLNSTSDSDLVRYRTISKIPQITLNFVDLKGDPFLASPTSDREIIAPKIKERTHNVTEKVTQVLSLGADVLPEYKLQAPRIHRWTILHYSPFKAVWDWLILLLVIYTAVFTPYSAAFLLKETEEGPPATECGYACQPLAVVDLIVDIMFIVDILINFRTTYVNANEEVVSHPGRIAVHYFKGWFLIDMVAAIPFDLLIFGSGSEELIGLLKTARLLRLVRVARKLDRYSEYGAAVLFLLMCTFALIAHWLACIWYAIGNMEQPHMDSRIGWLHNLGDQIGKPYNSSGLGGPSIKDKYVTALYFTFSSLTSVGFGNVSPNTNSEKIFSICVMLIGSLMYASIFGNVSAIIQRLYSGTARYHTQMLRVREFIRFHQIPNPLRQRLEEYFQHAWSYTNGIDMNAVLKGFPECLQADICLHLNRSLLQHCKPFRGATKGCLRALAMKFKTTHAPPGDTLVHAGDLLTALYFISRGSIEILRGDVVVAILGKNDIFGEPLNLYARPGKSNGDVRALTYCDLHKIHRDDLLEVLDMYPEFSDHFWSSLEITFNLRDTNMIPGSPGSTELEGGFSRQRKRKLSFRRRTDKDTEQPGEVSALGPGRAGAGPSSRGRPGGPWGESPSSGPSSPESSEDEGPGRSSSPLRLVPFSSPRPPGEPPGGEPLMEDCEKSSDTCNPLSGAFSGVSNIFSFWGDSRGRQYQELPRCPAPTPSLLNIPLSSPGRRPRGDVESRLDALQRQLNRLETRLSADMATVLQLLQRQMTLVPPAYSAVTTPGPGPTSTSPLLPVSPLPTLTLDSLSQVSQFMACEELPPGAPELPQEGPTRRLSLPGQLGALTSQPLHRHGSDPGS

As to `Oc1nc2nonc2nc1Nc1ccc(OC(F)(F)F)cc1`, the result in the data set on Mus musculus [1], in the data set with Mus musculus [7], in the data set with Mus musculus [9], in the data set on Mus musculus [10] and with Mus musculus [19] was Active. Moreover, the Activity entry in [2], in data set [3], in data set [6], in data set [8], in data set [11] and in [12] was “Non-Toxic” in each case. In addition, the Activity is 331 g in data set [13], “Non-Toxic” in [16] and 0.62% in the data set on Mus musculus [20]. Moreover, the half-life in data set [4] was 5.7 h. Besides, the concentration at 1 h in data set [5] turned out to be 15800 ng/g; in data set [14], 9200 ng/g. Moreover, the EC50 in [15] worked out at 4.3 µM. Moreover, in [17], the “inhibition (INH)” value is listed as “Not Active”. Further, in [18], the peak level (Cmax) was 80.9 µM. Moreover, in data set [21], the solubility was > 500 µM.
As to `CCCc1nc2c(C)cc(-c3nc4ccccc4n3C)cc2n1Cc1ccc(-c2ccccc2C(=O)O)cc1`, the Activity entry in data set [22] is given as “Toxic”; in the data set with Mus musculus [24], 0.6%; in data set [26], “Non-Toxic”; in [27], “Toxic”; in [28], 9%; in [29], “Toxic”. Besides, the outcome in the data set on Mus musculus [23] and in the data set with Mus musculus [25] was Active.
